Measured values reported in publication PMC4160068 (ACS chemical biology, 2014).

Tests used:
[1] = system: A375 and SKMEL5 parental cells; test: MTS viability of parental BRAF-mutant melanoma cells under PLX4032; format: cell-based; details: concentrations in which PLX-R derivative lines grew
PKCδ = PKCδ (Homo sapiens, UniProt Q05655); test: In vitro kinase assay, PKCδ; format: biochemical
[2] = system: cancer cells with activation of RAS or RAS signaling; test: "Ras-specific" cytotoxicity
[3] = system: normal primary cells or cell lines; details: at the concentrations employed herein; cited from earlier work
SBcl2 cells = test: DNA fragmentation; format: cell-based; details: 24 hr
Outline: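 SBcl2 cells treated 24 hr with test compound (5 or 0.5 µM) alone, or at 0.5 µM together with pan-caspase inhibitor Z-VAD-FMK (100 µM). Sub-G1 (fragmented DNA) fraction measured by flow cytometry. Mean of duplicates with SD.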

SBcl2 melanoma cells = test: Clonogenic colony assay; format: cell-based; details: SBcl2, 1 µM, 48 hr of drug exposure, then 8 days without inhibitor
Outline: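 SBcl2 cells exposed to test compound at 1 µM for 0, 12, 24 or 48 hr. Equal numbers of viable cells from each condition then replated at low density and grown 8 days in inhibitor-free medium. Colony-forming ability compared across exposure times.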

[4] = system: caspase 3/7 in SBcl2 cells; test: Caspase 3/7 activity assay; format: cell-based; details: SBcl2, 5 µM, 24 hr
[5] = system: melanoma cell lines with NRAS mutations (SBcl2, FM6, SKMEL2, WM1366, WM1361A, WM852); test: MTS cell survival assay in NRAS-mutant melanoma lines; format: cell-based; details: 24, 48, 72 hr
Outline: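 Cell lines carrying NRAS Q61 mutations (SBcl2, FM6, SKMEL2, WM1366, WM1361A, WM852) exposed to test compounds at 2 or 5 µM, or 0.2 or 0.5 µM (0.1 and 2 µM also in SBcl2). MTS read at 24, 48 and 72 hr. Controls: DMSO vehicle and 2 µM negative control compound. Mean of triplicates ± SD; p versus DMSO at 72 hr.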

mice = details: administered orally or intraperitoneally to mice; cited from earlier work
[6] = cited from earlier work
[7] = system: MKK4-JNK-H2AX pathway in SBcl2 cells; test: Immunoblot analysis of JNK pathway signaling; format: cell-based; details: pre-treatment 50 µM, data not shown

Chain of PKCδ (Q05655 whole entry): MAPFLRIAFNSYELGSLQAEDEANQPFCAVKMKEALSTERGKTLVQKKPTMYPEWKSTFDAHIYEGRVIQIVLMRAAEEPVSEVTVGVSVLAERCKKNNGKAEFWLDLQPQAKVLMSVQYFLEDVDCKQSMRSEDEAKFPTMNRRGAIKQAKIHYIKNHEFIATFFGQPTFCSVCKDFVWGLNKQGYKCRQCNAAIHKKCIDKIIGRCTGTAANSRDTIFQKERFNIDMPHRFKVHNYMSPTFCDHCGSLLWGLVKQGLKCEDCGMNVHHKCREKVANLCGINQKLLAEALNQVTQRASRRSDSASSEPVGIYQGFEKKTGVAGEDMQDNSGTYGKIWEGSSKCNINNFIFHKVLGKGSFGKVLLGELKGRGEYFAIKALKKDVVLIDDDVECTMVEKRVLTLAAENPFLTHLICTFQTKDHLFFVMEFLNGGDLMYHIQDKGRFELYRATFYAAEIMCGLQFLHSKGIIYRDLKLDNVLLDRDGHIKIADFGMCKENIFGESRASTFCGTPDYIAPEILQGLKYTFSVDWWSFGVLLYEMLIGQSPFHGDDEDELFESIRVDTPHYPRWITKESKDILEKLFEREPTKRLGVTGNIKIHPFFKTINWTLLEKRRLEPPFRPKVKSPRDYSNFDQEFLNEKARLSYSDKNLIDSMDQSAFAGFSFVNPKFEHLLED

**Q.** For `CCCS(=O)(=O)Nc1ccc(F)c(C(=O)c2c[nH]c3ncc(-c4ccc(Cl)cc4)cc23)c1F` [PLX4032, vemurafenib], which “Cytotoxicity to parental cells” value [1] is on record?
**A.** cytotoxic

**Q.** For `CC(=O)c1c(O)c(C)c(O)c(Cc2c(O)c3c(c(C(=O)/C=C/c4ccccc4)c2O)OC(C)(C)C=C3)c1O` [Rottlerin, rottlerin], which IC50 (PKCδ; PKCδ IC50, in vitro kinase assay) is on record?
**A.** 3 to 5 µM

**Q.** What about the “PKCδ/PKCα Selectivity” value (PKCδ; PKCδ over PKCα) of the same compound?
**A.** 28-fold

**Q.** And the “"Ras-specific" Cytotoxicity” value [2]?
**A.** 3 to 5 µM

**Q.** And the “Cytostatic or cytotoxic effect on normal cells” value [3]?
**A.** not cytostatic or cytotoxic

**Q.** What about the “Proportion of sub-G1 population (fragmented DNA)” value (SBcl2 cells; SBcl2, 5 µM) of the same compound?
**A.** significantly higher

**Q.** What about the “Reduction in the number of colonies” value (SBcl2 melanoma cells) of the same compound?
**A.** approximately 40 fold

**Q.** And the “Increase in caspase 3/7 activity vs vehicle (DMSO)” value [4]?
**A.** 5 fold

**Q.** What about the “Cell proliferation (MTS)” value ([5]; 2 µM) of the same compound?
**A.** intermediate inhibitory effects

**Q.** What about the “Cell proliferation (MTS)” value ([5]; 5 µM) of the same compound?
**A.** consistently inhibited proliferation of all cell lines

**Q.** And the Tolerability (mice)?
**A.** well-tolerated

**Q.** What about the Aqueous solubility [6] of the same compound?
**A.** moderate

**Q.** With “carbobenzoxy-valyl-alanyl-aspartyl-[Omethyl]-fluoromethylketone [Z-VAD-FMK]” as the compound, how does the “B106-induced caspase 3 cleavage (immunoblot)” value [7] read?
**A.** prevented

**Q.** And the “B106-induced DNA fragmentation” value (SBcl2 cells; SBcl2 pretreated with 100 µM, B106 0.5 µM)?
**A.** significantly abrogated
